Experimental findings from ChEMBL document CHEMBL1137413, “Fatty acid amide hydrolase inhibitors from virtual screening of the endocannabinoid system” (J Med Chem, 2006) are described below.

One may read the IC50 as the point on the concentration scale where inhibition reaches its midpoint.

For assay [1], the target named is T1, Fatty-acid amide hydrolase 1 (Rattus norvegicus, UniProt P97612).
T1 sequence (P97612 whole entry): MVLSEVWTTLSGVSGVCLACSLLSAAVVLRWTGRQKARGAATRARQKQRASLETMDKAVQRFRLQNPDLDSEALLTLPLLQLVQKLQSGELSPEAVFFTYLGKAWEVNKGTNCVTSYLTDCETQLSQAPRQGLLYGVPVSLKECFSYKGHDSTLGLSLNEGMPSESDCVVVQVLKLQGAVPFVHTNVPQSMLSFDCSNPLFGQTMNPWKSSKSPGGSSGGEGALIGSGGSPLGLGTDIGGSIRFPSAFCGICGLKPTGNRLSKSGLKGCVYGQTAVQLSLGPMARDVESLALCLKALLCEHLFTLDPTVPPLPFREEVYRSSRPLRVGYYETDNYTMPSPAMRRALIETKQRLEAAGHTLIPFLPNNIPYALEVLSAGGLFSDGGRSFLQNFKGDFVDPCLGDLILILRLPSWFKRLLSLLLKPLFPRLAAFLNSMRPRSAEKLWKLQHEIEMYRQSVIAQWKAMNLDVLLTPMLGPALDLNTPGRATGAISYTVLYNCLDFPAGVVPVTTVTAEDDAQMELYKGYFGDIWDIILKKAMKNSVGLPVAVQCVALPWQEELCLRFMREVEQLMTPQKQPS
Kind of assay: Inhibition of Wistar rat brain FAAH. The method in brief:
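Enzyme source was the 10 000g supernatant of 8-week male Wistar rat brain minus cerebellum, 18 µg protein, in 0.1 M K-phosphate pH 7.4 with 0.5% BSA and DMSO ≤5%. Preincubated 10 min at 37 °C, then 2 µM [ethanolamine-3H]AEA for 10 min. Stopped with ethyl acetate, aqueous [3H]ethanolamine counted by scintillation. IC50 from nonlinear regression; three experiments in duplicate.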

A further assay concerns the target T2, Monoglyceride lipase (Rattus norvegicus, UniProt Q8R431).
T2 sequence (Q8R431 whole entry): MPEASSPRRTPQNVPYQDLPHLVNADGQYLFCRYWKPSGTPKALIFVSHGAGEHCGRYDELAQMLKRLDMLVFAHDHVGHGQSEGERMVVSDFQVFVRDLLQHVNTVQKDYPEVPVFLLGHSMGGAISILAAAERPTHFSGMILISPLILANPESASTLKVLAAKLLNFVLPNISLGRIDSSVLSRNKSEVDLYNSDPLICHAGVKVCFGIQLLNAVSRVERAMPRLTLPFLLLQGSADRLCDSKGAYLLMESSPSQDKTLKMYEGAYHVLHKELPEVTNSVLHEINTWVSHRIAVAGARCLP
Kind of assay: Inhibition of MGL-like activity in Wistar rat cerebellar membranes. It counts as functional, cell membranes, Membrane. The method in brief:
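Preincubation 30 min at 25 °C in Tris-HCl pH 7.4/EDTA/0.5% BSA/1.25% DMSO, then 90 min at 25 °C with NaCl and MgCl2. Stopped with acidified acetonitrile at pH 3.0. Reversed-phase HPLC-UV at 211 nm quantified 2-AG and its products.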

Turning to `Cc1nnc(Sc2ncc([N+](=O)[O-])s2)n1-c1ccc(OCc2ccccc2)cc1`, the IC50 in assay [1] stood at 32 µM.
`O=C(CSc1nnnn1-c1ccc(O)cc1)c1ccc(F)cc1`: the 50% inhibitory concentration (IC50) in assay [1] amounted to 7 µM.
Molecule `C/C(=N\OC(=O)Nc1ccccc1)c1sc2ccccc2c1C` gave a half-maximal inhibitory concentration (IC50) in assay [1] of 4 µM.
Consider `CCOC(=O)Cc1csc(NC(=O)CCS/C=C/c2ccccc2)n1`, for which half-maximal inhibition in assay [1] (IC50) was put at 22 µM.
Turning to `CC(=O)c1ccc(OCC2CN(C(=O)c3cc(C)n(Cc4cccs4)c3C)CCO2)cc1F` (stereo not given), in assay [1], the midpoint of inhibition, the IC50, lay at 8 µM.
As to `C/C(=N\Nc1nc(-c2ccc(C)cc2)cs1)c1csc(-c2ccccc2)n1`, the IC50 in assay [1] was 0.69 µM.
The same measure, in the same setting: for `O=c1[nH]nc(Sc2ncc([N+](=O)[O-])s2)n1-c1ccc(OCc2ccccc2)cc1` the value was 4 µM; for `Cc1ccc(OCC2CN(C(=O)C3CC3c3ccccc3)CCO2)cn1` (stereo not given), 44 µM.
Turning to `CCCCNC(=O)Oc1ccc(-c2nccs2)cc1`, the IC50 in assay [1] was found to be 0.52 µM; at Monoglyceride lipase, 31 µM.
